Reference: article PMC11382307 (Asian Journal of Pharmaceutical Sciences, 2024)

Tested on: bEnd.3 cells
Assay: In vitro cellular uptake in bEnd.3 cells
Type: in vitro ADME
Conditions: for cellular uptake observed by confocal imaging: 10 µM FITC-labelled peptide or free FITC, confocal microscopy
How it was run: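 bEnd.3 cells were seeded at 5 × 10^4/cm2 for 24 h, untreated or pretreated with poly-lysine (4 kDa, 20 µM, 1 h). They were exposed to 10 µM FITC-peptide or free FITC for 10 min, 30 min or 2 h, washed with cold PBS and fixed in 4 % PFA. Staining was DiD (10 µM, 30 min) or Hoechst, followed by confocal imaging. Flow cytometry was run on trypsinised cells (Ex 488/Em 525 nm). Mean ± SD, n = 3.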

[1] = 10 µM FITC-labelled peptide, 2 h, flow cytometry, n = 3

Molecule	cellular uptake observed by confocal imaging (2 h)	adsorption to cell membrane (10 µM FITC-labelled peptide, 10 min, confocal)	cellular uptake relative to HNSS [1] [%]	fluorescence intensity of cellular uptake relative to HNG [1] [fold]
O=C1OC2(c3ccc(O)cc3Oc3cc(O)ccc32)c2ccc(N=C=S)cc21 [free FITC, reference compound]	weak cellular uptake			
MAPRGFSCLLLLTGEIDLPVKRRAGGR(d)-Dmt-KF-NH2 [HNRS]	weak cellular uptake	adsorbed on the plasma membrane	13.9	1.5
